According to ChEMBL document CHEMBL3244187, “Structure--activity relationships in cephalosporins prepared from penicillins. 2. Analogues of cephalexin substituted in the 3-methyl group” (J Med Chem, 1977):
Converted amounts (≈) assume the structure as drawn. The source made the active and inactive calls. The rule behind the calls is not given here.

Key:
Salmonella typhi = test: Antibacterial activity against Salmonella typhi after 18 hrs by serial dilution method; format: functional, Salmonella enterica subsp. enterica serovar Typhi; conditions: Salmonella enterica
How it was run: (§1)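 MICs by serial dilution on nutrient agar. Inoculum 0.001 mL of undiluted overnight broth culture. Plates incubated 18 h at 37 °C before reading. The S. aureus Russell strain produces β-lactamase and resists benzylpenicillin.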

Staphylococcus aureus [1] = test: Antibacterial activity against Staphylococcus aureus Oxford after 18 hrs by serial dilution method; format: functional
How it was run: (§2)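 MICs by serial dilution on nutrient agar. Inoculum 0.001 mL of undiluted overnight broth culture. Plates incubated at 37 °C for 18 h before reading.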

Shigella sonnei = test: Antibacterial activity against Shigella sonnei after 18 hrs by serial dilution method; format: functional; how it was run: as §2
Staphylococcus aureus [2] = test: Antibacterial activity against beta-lactamase producing benzylpenicillin-resistant Staphylococcus aureus Russell after 18 hrs by serial dilution method; format: functional; how it was run: as §1
Proteus mirabilis = test: Antibacterial activity against Proteus mirabilis after 18 hrs by serial dilution method; format: functional; how it was run: as §2
Klebsiella aerogenes = test: Antibacterial activity against Klebsiella aerogenes after 18 hrs by serial dilution method; format: functional; how it was run: as §2
Escherichia coli = test: Antibacterial activity against Escherichia coli after 18 hrs by serial dilution method; format: functional; how it was run: as §2
[3] = Drug level in mouse blood at 50 mg/kg, po after 2 hrs by microbiological assay; format: ADME, organism-based; set-up: dose 50 mg/kg, route oral; conditions: read-out: Drug uptake
How it was run: (§3)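 Mice given a single 50 mg/kg dose by the route in the line. Groups of five killed at each time point and blood taken from the cut axilla, heparinized and stored at 4 °C. Blood assayed the same day by large-plate microbiological assay with Sarcina lutea NCTC 8340, overnight at 30 °C. Standards made in mouse blood, with pH 7.2 phosphate-buffered saline as diluent.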

[4] = Drug level in mouse blood at 50 mg/kg, sc after 20 mins by microbiological assay; format: ADME, organism-based; set-up: dose 50 mg/kg, route subcutaneous; conditions: read-out: Drug uptake; how it was run: as §3
[5] = Drug level in mouse blood at 50 mg/kg, sc after 30 mins by microbiological assay; format: ADME, organism-based; set-up: dose 50 mg/kg, route subcutaneous; conditions: read-out: Drug uptake; how it was run: as §3
[6] = Drug level in mouse blood at 50 mg/kg, po after 20 mins by microbiological assay; format: ADME, organism-based; set-up: dose 50 mg/kg, route oral; conditions: read-out: Drug uptake; how it was run: as §3
[7] = Drug level in mouse blood at 50 mg/kg, sc after 4 hrs by microbiological assay; format: ADME, organism-based; set-up: dose 50 mg/kg, route subcutaneous; conditions: read-out: Drug uptake; how it was run: as §3
[8] = Drug level in mouse blood at 50 mg/kg, sc after 10 mins by microbiological assay; format: ADME, organism-based; set-up: dose 50 mg/kg, route subcutaneous; conditions: read-out: Drug uptake; how it was run: as §3
[9] = Drug level in mouse blood at 50 mg/kg, iv after 2 hrs by microbiological assay; format: ADME, organism-based; set-up: dose 50 mg/kg, route intravenous; conditions: read-out: Drug uptake; how it was run: as §3
[10] = Drug level in mouse blood at 50 mg/kg, po after 4 hrs by microbiological assay; format: ADME, organism-based; set-up: dose 50 mg/kg, route oral; conditions: read-out: Drug uptake; how it was run: as §3
[11] = Drug level in mouse blood at 50 mg/kg, iv after 20 mins by microbiological assay; format: ADME, organism-based; set-up: dose 50 mg/kg, route intravenous; conditions: read-out: Drug uptake; how it was run: as §3
[12] = Drug level in mouse blood at 50 mg/kg, po after 30 mins by microbiological assay; format: ADME, organism-based; set-up: dose 50 mg/kg, route oral; conditions: read-out: Drug uptake; how it was run: as §3
[13] = Drug level in mouse blood at 50 mg/kg, iv after 4 hrs by microbiological assay; format: ADME, organism-based; set-up: dose 50 mg/kg, route intravenous; conditions: read-out: Drug uptake; how it was run: as §3
[14] = Drug level in mouse blood at 50 mg/kg, sc after 1 hr by microbiological assay; format: ADME, organism-based; set-up: dose 50 mg/kg, route subcutaneous; conditions: read-out: Drug uptake; how it was run: as §3
[15] = Drug level in mouse blood at 50 mg/kg, iv after 10 mins by microbiological assay; format: ADME, organism-based; set-up: dose 50 mg/kg, route intravenous; conditions: read-out: Drug uptake; how it was run: as §3
[16] = Drug level in mouse blood at 50 mg/kg, iv after 30 mins by microbiological assay; format: ADME, organism-based; set-up: dose 50 mg/kg, route intravenous; conditions: read-out: Drug uptake; how it was run: as §3
[17] = Drug level in mouse blood at 50 mg/kg, po after 1 hr by microbiological assay; format: ADME, organism-based; set-up: dose 50 mg/kg, route oral; conditions: read-out: Drug uptake; how it was run: as §3
[18] = Drug level in mouse blood at 50 mg/kg, po after 10 mins by microbiological assay; format: ADME, organism-based; set-up: dose 50 mg/kg, route oral; conditions: read-out: Drug uptake; how it was run: as §3
[19] = Drug level in mouse blood at 50 mg/kg, sc after 2 hrs by microbiological assay; format: ADME, organism-based; set-up: dose 50 mg/kg, route subcutaneous; conditions: read-out: Drug uptake; how it was run: as §3
[20] = Drug level in mouse blood at 50 mg/kg, iv after 1 hr by microbiological assay; format: ADME, organism-based; set-up: dose 50 mg/kg, route intravenous; conditions: read-out: Drug uptake; how it was run: as §3
Pseudomonas aeruginosa = test: Antibacterial activity against cephalosporin-resistant Pseudomonas aeruginosa after 18 hrs by serial dilution method; format: functional, organism-based; how it was run: as §1
Morganella morganii = test: Antibacterial activity against cephalosporin-resistant Proteus morganii after 18 hrs by serial dilution method; format: functional, organism-based; how it was run: as §1
Enterobacter cloacae = test: Antibacterial activity against cephalosporin-resistant Enterobacter cloacae after 18 hrs by serial dilution method; format: functional, organism-based; how it was run: as §1

Row | Compound | MIC (Salmonella typhi) | MIC (Staphylococcus aureus [1]) | MIC (Shigella sonnei) | MIC (Staphylococcus aureus [2]) | MIC (Proteus mirabilis) | MIC (Klebsiella aerogenes) | MIC (Escherichia coli) | concentration at 2 h [3] | concentration at 20 min [6] | concentration at 4 h [10] | concentration at 0.5 h [12] | concentration at 1 h [17] | concentration at 10 min [18] | also measured
1 | N[C@@H](C(=O)N[C@@H]1C(=O)N2C(C(=O)O)=C(Cc3ccccn3)CS[C@H]12)c1ccccc1 | 12.5 µg/mL (≈ 29.4 µM) | 1.25 µg/mL (≈ 2.94 µM) | 25 µg/mL (≈ 58.9 µM) | 12.5 µg/mL (≈ 29.4 µM) | 50 µg/mL (≈ 118 µM) | > 500 µg/mL | 50 µg/mL (≈ 118 µM) | – | – | – | – | – | – | –
2 | N[C@@H](C(=O)N[C@@H]1C(=O)N2C(C(=O)O)=C(Cc3ccccc3C(=O)O)CS[C@H]12)c1ccccc1 | 50 µg/mL (≈ 107 µM) | – | 12.5 µg/mL (≈ 26.7 µM) | 12.5 µg/mL (≈ 26.7 µM) | – | – | – | 2800 ng/mL | 1400 ng/mL | 3200 ng/mL | 2400 ng/mL | 3200 ng/mL | 1100 ng/mL | concentration at 20 min [4]: 66000 ng/mL; concentration at 0.5 h [5]: 58000 ng/mL; concentration at 4 h [7]: 31200 ng/mL; concentration at 10 min [8]: 63200 ng/mL; concentration at 2 h [9]: 29100 ng/mL; concentration at 20 min [11]: 83600 ng/mL; concentration at 4 h [13]: 18100 ng/mL; concentration at 1 h [14]: 49200 ng/mL; concentration at 10 min [15]: 102000 ng/mL; concentration at 0.5 h [16]: 75400 ng/mL; concentration at 2 h [19]: 40600 ng/mL; concentration at 1 h [20]: 64400 ng/mL
3 | COC(=O)CC1=C(C(=O)O)N2C(=O)[C@@H](NC(=O)[C@H](N)c3ccccc3)[C@H]2SC1 | 8 µg/mL (≈ 19.7 µM) | 0.5 µg/mL (≈ 1.23 µM) | 16 µg/mL (≈ 39.5 µM) | 16 µg/mL (≈ 39.5 µM) | 63 µg/mL (≈ 155 µM) | 63 µg/mL (≈ 155 µM) | 31 µg/mL (≈ 76.5 µM) | – | – | – | – | – | – | –
4 | N[C@@H](C(=O)N[C@@H]1C(=O)N2C(C(=O)O)=C(Cc3cncc(C(=O)O)c3)CS[C@H]12)c1ccccc1 | 2.5 µg/mL (≈ 5.34 µM) | 1.25 µg/mL (≈ 2.67 µM) | 12.5 µg/mL (≈ 26.7 µM) | 12.5 µg/mL (≈ 26.7 µM) | 1.25 µg/mL (≈ 2.67 µM) | 1.25 µg/mL (≈ 2.67 µM) | 12.5 µg/mL (≈ 26.7 µM) | 600 ng/mL | 850 ng/mL | < 400 ng/mL | 1700 ng/mL | 1500 ng/mL | 550 ng/mL | concentration at 20 min [4]: 54000 ng/mL; concentration at 0.5 h [5]: 35800 ng/mL; concentration at 4 h [7]: < 400 ng/mL; concentration at 10 min [8]: 70400 ng/mL; concentration at 1 h [14]: 12200 ng/mL; concentration at 2 h [19]: 2000 ng/mL
5 | N[C@@H](C(=O)N[C@@H]1C(=O)N2C(C(=O)O)=C(Cc3cccnc3)CS[C@H]12)c1ccccc1 | 1.25 µg/mL (≈ 2.94 µM) | 0.25 µg/mL (≈ 0.589 µM) | 2.5 µg/mL (≈ 5.89 µM) | 2.5 µg/mL (≈ 5.89 µM) | 5 µg/mL (≈ 11.8 µM) | 2.5 µg/mL (≈ 5.89 µM) | 2.5 µg/mL (≈ 5.89 µM) | 650 ng/mL | 1440 ng/mL | 100 ng/mL | 1250 ng/mL | 620 ng/mL | 2850 ng/mL | Activity (Pseudomonas aeruginosa): inactive; Activity (Morganella morganii): inactive; Activity (Enterobacter cloacae): inactive
6 | N[C@@H](C(=O)N[C@@H]1C(=O)N2C(C(=O)O)=C(Cc3ccccc3)CS[C@H]12)c1ccccc1 | 25 µg/mL (≈ 59 µM) | 0.1 µg/mL (≈ 0.236 µM) | 25 µg/mL (≈ 59 µM) | 2.5 µg/mL (≈ 5.9 µM) | 50 µg/mL (≈ 118 µM) | 25 µg/mL (≈ 59 µM) | 25 µg/mL (≈ 59 µM) | 340 ng/mL | 180 ng/mL | 150 ng/mL | 210 ng/mL | 190 ng/mL | 110 ng/mL | –
7 | CC(=O)OCCC1=C(C(=O)O)N2C(=O)[C@@H](NC(=O)[C@H](N)c3ccccc3)[C@H]2SC1 | 25 µg/mL (≈ 59.6 µM) | 0.5 µg/mL (≈ 1.19 µM) | 50 µg/mL (≈ 119 µM) | 10 µg/mL (≈ 23.8 µM) | > 50 µg/mL | 25 µg/mL (≈ 59.6 µM) | > 50 µg/mL | – | – | – | – | – | – | –
